Laboratory results: ChEMBL document CHEMBL5107950, “Structure-based design of haloperidol analogues as inhibitors of acetyltransferase Eis from Mycobacterium tuberculosis to overcome kanamycin resistance” (RSC Med Chem, 2021)
Values after ≈ are worked out from the molar mass of the structure shown. Active and inactive are the calls of the source. The calls are words filed in the database; no cut-off is given here.

Tests used:
[1] = test system: Mycobacterium intracellulare; assay: Antibacterial activity against Mycobacterium intracellulare ATCC 13950 in presence of clarithromycin by checkerboard assay; format: functional, organism-based
Outline: (§1)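 Checkerboard in 96-well plates. Antibiotic two-fold serially diluted along columns, haloperidol derivative two-fold along rows. Bacteria prepared as for the MIC determination. MICs alone and in combination used to calculate FICI. At least duplicate independent trials.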

HEK293 [2] = assay: Cytotoxicity against human HEK293 cells assessed as reduction in cell viability at 200 uM incubated for 24 hrs by resazurin assay; format: toxicity, cell-based; settings: hek293, 24 h
Outline: (§2)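 Resazurin viability assay in DMEM + 10% FBS, 1% penicillin/streptomycin, 37 °C, 5% CO₂. Seeding: HEK-293 and J774A.1 at 1×10^4 cells/mL, A549 at 5×10^3 cells/mL. After 24 h, compounds added (0.78-200 μM, 0.5% DMSO final). Resazurin added 24 h later, read after 6 h. 1% Triton X as positive control. Quadruplicate.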

[3] = test system: Mycobacterium intracellulare; assay: Antibacterial activity against Mycobacterium intracellulare ATCC 13950 in presence of spectinomycin by checkerboard assay; format: functional, organism-based; outline: as §1
Mycobacterium avium [4] = assay: Antibacterial activity against Mycobacterium avium ATCC 25921 in presence of clarithromycin by checkerboard assay; format: functional, organism-based; outline: as §1
[5] = test system: Mycobacteroides abscessus; assay: Antibacterial activity against Mycobacterium abscessus ATCC 19977 assessed as inhibition of bacterial growth incubated upto 3 weeks hrs by resazurin dye based double-dilution method; format: functional; settings: ATCC 19977, 504 h
Outline: (§3)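 Double-dilution broth MIC. Media: M. smegmatis, Mueller-Hinton; M. abscessus, 7H9 + 0.05% Tween80 + 0.4% glycerol; mc²6230, 7H9 + 0.05% tyloxapol, 0.5% glycerol, 10% OADC, 0.2% casamino acids, 24 µg/mL pantothenate; other mycobacteria, 7H9 + 0.05% Tween80, 0.4% glycerol, 10% ADC. Inoculum from agar set to 0.5 McFarland, then diluted 1:100.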

[6] = test system: Mycobacteroides abscessus; assay: Synergistic antibacterial activity against Mycobacterium abscessus ATCC 19977 in presence of clarithromycin by checkerboard assay; format: functional, organism-based; outline: as §1
[7] = test system: Mycobacteroides abscessus; assay: Synergistic antibacterial activity against Mycobacterium abscessus ATCC 19977 in presence of clofazimine by checkerboard assay; format: functional, organism-based; outline: as §1
Mycobacterium avium [8] = assay: Antibacterial activity against Mycobacterium avium ATCC 25921 in presence of clofazimine by checkerboard assay; format: functional, organism-based; outline: as §1
[9] = test system: Mycolicibacterium smegmatis; assay: Synergistic antibacterial activity against Mycobacterium smegmatis mc2 155 assessed as fold reduction in MIC value at 8 ug/ml in presence of spectinomycin by checkerboard assay; format: functional; settings: dose 8 µg/ml
[10] = test system: Mycobacterium tuberculosis; assay: Synergistic antibacterial activity against Mycobacterium tuberculosis H37Ra ATCC NRS22 in presence of spectinomycin by checkerboard assay; format: functional, organism-based; outline: as §1
[11] = test system: Mycobacterium intracellulare; assay: Antibacterial activity against Mycobacterium intracellulare ATCC 13950 in presence of clofazimine by checkerboard assay; format: functional, organism-based; outline: as §1
J774.A1 [12] = assay: Cytotoxicity against mouse J774.A1 cells assessed as reduction in cell viability at 50 uM incubated for 24 hrs by resazurin assay; format: toxicity, cell-based; settings: j774.a1, 24 h; outline: as §2
Mycobacterium avium [13] = assay: Antibacterial activity against Mycobacterium avium ATCC 25921 in presence of spectinomycin by checkerboard assay; format: functional, organism-based; outline: as §1
[14] = test system: Mycobacterium tuberculosis; assay: Antibacterial activity against Mycobacterium tuberculosis H37Ra ATCC NRS22 assessed as inhibition of bacterial growth incubated upto 3 weeks hrs by resazurin dye based double-dilution method; format: functional; settings: H37Ra ATCC NRS22, 504 h; outline: as §3
[15] = test system: Mycolicibacterium smegmatis; assay: Antibacterial activity against Mycobacterium smegmatis mc2 155 assessed as inhibition of bacterial growth incubated upto 3 weeks hrs by resazurin dye based double-dilution method; format: functional; settings: mc2 155, 504 h; outline: as §3
N-acetyltransferase Eis [16] = molecular target: T1, N-acetyltransferase Eis (Mycobacterium tuberculosis (strain ATCC 25618 / H37Rv), UniProt P9WFK7); assay: Inhibition of Mycobacterium tuberculosis Eis assessed as Eis-mediated kanamycin acetylation preincubated for 10 mins followed by substrate addition and measured for 2 to 5 mins using acetyl-CoA as substrate in presence of kanamycin by UV-Vis spectroscopy analysis
T1 sequence (P9WFK7 whole entry): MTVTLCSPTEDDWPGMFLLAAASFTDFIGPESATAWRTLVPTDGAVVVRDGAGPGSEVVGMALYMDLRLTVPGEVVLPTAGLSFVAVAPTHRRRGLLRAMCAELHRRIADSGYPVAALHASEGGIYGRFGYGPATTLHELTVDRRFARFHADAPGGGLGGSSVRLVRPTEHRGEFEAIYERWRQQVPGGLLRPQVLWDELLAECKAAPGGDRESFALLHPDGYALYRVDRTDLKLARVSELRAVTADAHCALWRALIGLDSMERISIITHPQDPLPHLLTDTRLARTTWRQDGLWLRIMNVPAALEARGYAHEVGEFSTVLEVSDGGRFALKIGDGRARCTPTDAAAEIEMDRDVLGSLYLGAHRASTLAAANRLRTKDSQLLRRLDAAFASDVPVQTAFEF
Outline: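 Recombinant Eis (1 µM) mixed with KAN (400 µM) in 50 mM Tris-HCl pH 8.0 and preincubated 10 min with 5-fold serially diluted inhibitor (10% DMSO in buffer). Reaction started with AcCoA and DTNB (2 mM each, as added). Absorbance read every 30 s for 20 min. Initial rates (first 2-5 min) fitted to Hill plot for IC50. At least triplicate.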

[17] = test system: Mycobacterium intracellulare; assay: Antibacterial activity against Mycobacterium intracellulare ATCC 13950 assessed as inhibition of bacterial growth incubated upto 3 weeks hrs by resazurin dye based double-dilution method; format: functional; settings: ATCC 13950, 504 h; outline: as §3
[18] = test system: Mycolicibacterium smegmatis; assay: Synergistic antibacterial activity against Mycobacterium smegmatis mc2 155 assessed as fold reduction in MIC value at 8 ug/ml in presence of clarithromycin by checkerboard assay; format: functional; settings: dose 8 µg/ml
[19] = test system: Mycobacteroides abscessus; assay: Synergistic antibacterial activity against Mycobacterium abscessus ATCC 19977 assessed as reduction in bacterial growth presence of spectinomycin by checkerboard assay; format: functional, organism-based; outline: as §1
A549 [20] = assay: Cytotoxicity against human A549 cells assessed as reduction in cell viability at 200 uM incubated for 24 hrs by resazurin assay; format: toxicity, cell-based; settings: a549, 24 h; outline: as §2
Mycobacterium avium [21] = assay: Antibacterial activity against Mycobacterium avium ATCC 25921 assessed as inhibition of bacterial growth incubated upto 3 weeks hrs by resazurin dye based double-dilution method; format: functional; settings: ATCC 25921, 504 h; outline: as §3
[22] = test system: Mycolicibacterium smegmatis; assay: Synergistic antibacterial activity against Mycobacterium smegmatis mc2 155 assessed as fold reduction in MIC value at 8 ug/ml in presence of clofazimine by checkerboard assay; format: functional, organism-based; settings: dose 8.0 µg/ml
A549 [23] = assay: Cytotoxicity against human A549 cells assessed as reduction in cell viability at 100 uM incubated for 24 hrs by resazurin assay; format: toxicity, cell-based; settings: a549, 24 h; outline: as §2
J774.A1 [24] = assay: Cytotoxicity against mouse J774.A1 cells assessed as reduction in cell viability at 100 uM incubated for 24 hrs by resazurin assay; format: toxicity, cell-based; settings: j774.a1, 24 h; outline: as §2
[25] = test system: Mycobacterium tuberculosis; assay: Potentiation of kanamycin-induced antibacterial activity against Mycobacterium tuberculosis K204 assessed as kanamycin MIC incubated for 1 day followed by kanamycin addition for 6 days and by Alamar blue assay; format: functional; settings: K204, 168 h, time 7 day
Outline: (§4)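 Mtb in 7H9 + 10% ADC, 0.05% Tween 80, 0.4% glycerol at 37 °C. Inoculum adjusted to OD600 0.2, diluted 1:25. Cells preincubated 24 h at 37 °C with compound (100 µL of 200 µM solution). KAN then added: H37Rv at 2.5 and 1.25 µg/mL; K204 at 10, 5, 2.5, 1.25 µg/mL. Incubated 6 days, AlamarBlue added, colour read at 24 and 48 h. MIC = lowest KAN with no colour change. At least twice in duplicate.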

[26] = test system: Mycobacterium tuberculosis; assay: Potentiation of kanamycin-induced antibacterial activity against Mycobacterium tuberculosis H37Rv assessed as kanamycin MIC incubated for 1 day followed by kanamycin addition for 6 days and by Alamar blue assay; format: functional; settings: 168 h, time 7 day; outline: as §4
A549 [27] = assay: Cytotoxicity against human A549 cells assessed as reduction in cell viability at 100 to 200 uM incubated for 24 hrs by resazurin assay; format: toxicity, cell-based; settings: a549, 24 h, dose 100-200 µM; outline: as §2
HEK293 [28] = assay: Cytotoxicity against human HEK293 cells assessed as reduction in cell viability at 25 uM incubated for 24 hrs by resazurin assay; format: toxicity, cell-based; settings: hek293, 24 h; outline: as §2
Escherichia coli = assay: Antibacterial activity against Escherichia coli MC1061 assessed as inhibition of bacterial growth incubated upto 3 weeks hrs by resazurin dye based double-dilution method; format: functional, organism-based
[29] = test system: Mycobacterium tuberculosis; assay: Antibacterial activity against Mycobacterium tuberculosis K204 assessed as inhibition of bacterial growth at 100 uM incubated for 24 hrs by Alamar blue assay; format: functional, organism-based
J774.A1 [30] = assay: Cytotoxicity against mouse J774.A1 cells assessed as reduction in cell viability at 25 uM incubated for 24 hrs by resazurin assay; format: toxicity, cell-based; settings: j774.a1, 24 h; outline: as §2
[31] = test system: Mycobacterium tuberculosis; assay: Antibacterial activity against Mycobacterium tuberculosis H37Rv assessed as inhibition of bacterial growth at 100 uM incubated for 24 hrs by Alamar blue assay; format: functional, organism-based
[32] = Metabolic stability in human liver microsomes at 2 to 4 uM incubated for 30 mins by LC-MS/MS analysis; format: ADME, Microsome; settings: dose 2-4 µM, read-out: Stability
A549 [33] = assay: Cytotoxicity against human A549 cells assessed as reduction in cell viability at 25 uM incubated for 24 hrs by resazurin assay; format: toxicity, cell-based; settings: a549, 24 h; outline: as §2
[34] = Metabolic stability in mouse liver microsomes at 2 to 4 uM incubated for 30 mins by LC-MS/MS analysis; format: ADME, Microsome; settings: dose 2-4 µM, read-out: Stability
A549 [35] = assay: Cytotoxicity against human A549 cells assessed as reduction in cell viability at 50 to 200 uM incubated for 24 hrs by resazurin assay; format: toxicity, cell-based; settings: a549, 24 h, dose 50-200 µM; outline: as §2
N-acetyltransferase Eis [36] = molecular target: T1, N-acetyltransferase Eis; assay: Competitive inhibition of Mycobacterium tuberculosis Eis assessed as reduction in Eis-mediated kanamycin acetylation preincubated for 10 mins followed by substrate addition and measured for 2 to 5 mins using acetyl-CoA as substrate in presence of kanamycin by Lineweaver-Burk plot analysis
Outline: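 Same DTNB-coupled Eis acetylation assay used for IC50, run as Michaelis-Menten kinetics with inhibitor at 0-1 μM. Vmax and Km from these fits used to determine mode of inhibition. Quadruplicate.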

SMILES	Activity (HEK293 [2])	MIC [5]	fold change (FC) [9]	Activity (J774.A1 [12])	MIC [14]	MIC [15]	IC50 (N-acetyltransferase Eis [16])	MIC [17]	fold change (FC) [18]	MIC (Mycobacterium avium [21])	Activity (J774.A1 [24])	MIC [25]	MIC [26]	other results
O=C(CCCN1CCC(O)(c2ccc(Cl)cc2)CC1)c1ccc(Cl)cc1 [CHLOROHALOPERIDOL]	Non-Toxic	> 62.5 µM	16	Toxic	15.6 µM (≈ 6.12 µg/mL)	> 62.5 µM	5.1 µM	> 62.5 µM	4	62.5 µM (≈ 24.5 µg/mL)				Activity [1]: Active; Activity [3]: Active; Activity (Mycobacterium avium [4]): Active; Activity [6]: Active; Activity [7]: Active; Activity (Mycobacterium avium [8]): Active; Activity [10]: Active; Activity [11]: Active; Activity (Mycobacterium avium [13]): Active; Activity [19]: Active; Activity (A549 [20]): Non-Toxic; Activity [22]: Active
COc1ccc(C(=O)CCCN2CCC(O)(c3ccc(Cl)cc3)CC2)cc1		> 62.5 µM			62.5 µM (≈ 24.2 µg/mL)	> 62.5 µM	40 µM	> 62.5 µM		> 62.5 µM	Toxic	> 10 µg/mL	≤ 1.25 µg/mL	Activity (A549 [23]): 78%
O=C(CCCN1CCC(O)(c2ccc(Cl)cc2)CC1)c1ccc(Br)cc1	Non-Toxic	> 62.5 µM			31.3 µM (≈ 13.7 µg/mL)	> 62.5 µM	> 200 µM	> 62.5 µM		> 62.5 µM	100%	> 10 µg/mL	≤ 1.25 µg/mL	Activity (A549 [27]): 70%
CC(C)(C)c1ccc(C(=O)CCCN2CCC(O)(c3ccc(Cl)cc3)CC2)cc1		> 62.5 µM	16		3.9 µM (≈ 1.61 µg/mL)	15.6 µM (≈ 6.46 µg/mL)	> 200 µM	7.8 µM (≈ 3.23 µg/mL)	4	7.8 µM (≈ 3.23 µg/mL)				Activity (HEK293 [28]): Toxic; inhibition (Escherichia coli): Active; inhibition [29]: Active; Activity (J774.A1 [30]): Toxic; inhibition [31]: Active; remaining at 0.5 h [32]: 60%; Activity (A549 [33]): Toxic; remaining at 0.5 h [34]: 68%
O=C(CCCN1CCC(O)(c2ccc(Cl)cc2)CC1)c1ccc(F)cc1 [HALOPERIDOL]	Non-Toxic	> 62.5 µM	16	100%	31.3 µM (≈ 11.8 µg/mL)	> 62.5 µM	0.39 µM	62.5 µM (≈ 23.5 µg/mL)	4	62.5 µM (≈ 23.5 µg/mL)	Toxic	5 µg/mL	≤ 1.25 µg/mL	Activity (A549 [35]): 70%; Ki (N-acetyltransferase Eis [36]): 0.39 µM
